Measured values from ChEMBL document CHEMBL1155236, “Identification of biphenyl-based hybrid molecules able to decrease the intracellular level of Bcl-2 protein in Bcl-2 overexpressing leukemia cells” (J Med Chem, 2009).
pIC50: −log10 of the molar value.

Columns and labels:
K562 [1] = test: Antiproliferative activity against human K562 cells after 48 hrs by trypan blue method; assay type: functional, cell-based; conditions: K562, 48 h
Method in brief: (§1)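 Growth inhibition read by counting cells with an automatic cell counter after 48 h of compound exposure. IC50 is the concentration inhibiting 50% of cell growth.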

HL-60 [2] = test: Antiproliferative activity against human HL60 cells after 48 hrs by trypan blue method; assay type: functional, cell-based; conditions: HL-60, 48 h; method in brief: as §1
K562 [3] = test: Induction of apoptosis in human K562 cells assessed as decrease in Bcl-2 expression at 30 uM after 24 hrs by flow cytometry; assay type: functional; set-up: scale not given: the % may be the effect or the level left
Method in brief: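 K562 cells cultured 24 h with compound at 30 μM or without (control). Intracellular Bcl-2 read by flow cytometry after staining with FITC-conjugated anti-Bcl-2 monoclonal antibody. Treated histograms compared with control histograms.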

K562 [4] = test: Cell cycle arrest in human K562 cells by accumulation at G1 phase at 30 uM after 24 hrs using propidium iodide staining by FACS; assay type: functional
Method in brief: (§2)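 K562 cells treated for 24, 48 or 72 h. Cells stained with propidium iodide and cell-cycle phase distribution analysed by flow cytometry against untreated cells. The sub-G0–G1 peak was taken as apoptotic.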

K562 [5] = test: Cell cycle arrest in human K562 cells by accumulation at G1 phase at 30 uM after 72 hrs using propidium iodide staining by FACS; assay type: functional; method in brief: as §2
K562 [6] = test: Cell cycle arrest in human K562 cells by accumulation at sub-G1 (apoptotic) phase at 30 uM after 24 hrs using propidium iodide staining by FACS; assay type: functional; method in brief: as §2
K562 [7] = test: Cell cycle arrest in human K562 cells by accumulation at S phase at 30 uM after 72 hrs using propidium iodide staining by FACS; assay type: functional; method in brief: as §2
K562 [8] = test: Cell cycle arrest in human K562 cells by accumulation at G2/M phase at 30 uM after 48 hrs using propidium iodide staining by FACS; assay type: functional; method in brief: as §2
[9] = Cytotoxicity against human lymphocytes after 48 hrs by trypan blue method; assay type: cell-based; conditions: Lymphocyte; method in brief: as §1
K562 [10] = test: Cell cycle arrest in human K562 cells by accumulation at S phase at 30 uM after 48 hrs using propidium iodide staining by FACS; assay type: functional; method in brief: as §2
K562 [11] = test: Cell cycle arrest in human K562 cells by accumulation at S phase at 30 uM after 24 hrs using propidium iodide staining by FACS; assay type: functional; method in brief: as §2
K562 [12] = test: Cell cycle arrest in human K562 cells by accumulation at G2/M phase at 30 uM after 72 hrs using propidium iodide staining by FACS; assay type: functional; method in brief: as §2
K562 [13] = test: Cell cycle arrest in human K562 cells by accumulation at sub-G1 (apoptotic) phase at 30 uM after 72 hrs using propidium iodide staining by FACS; assay type: functional; method in brief: as §2
K562 [14] = test: Cell cycle arrest in human K562 cells by accumulation at G2/M phase at 30 uM after 24 hrs using propidium iodide staining by FACS; assay type: functional; method in brief: as §2
K562 [15] = test: Induction of apoptosis in human K562 cells assessed as morphological changes after 48 hrs by annexin V assay; assay type: functional, cell-based; conditions: K562, 48 h
Method in brief: (§3)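 HL60 or K562 cells treated for 48 h. Apoptosis scored by morphological assay and annexin V test. AC50 is the concentration inducing apoptosis in 50% of cells.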

K562 [16] = test: Cell cycle arrest in human K562 cells by accumulation at G1 phase at 30 uM after 48 hrs using propidium iodide staining by FACS; assay type: functional; method in brief: as §2
HL-60 [17] = test: Induction of apoptosis in human HL60 cells assessed as morphological changes after 48 hrs by annexin V assay; assay type: functional, cell-based; conditions: HL-60, 48 h; method in brief: as §3
K562 [18] = test: Cell cycle arrest in human K562 cells by accumulation at sub-G1 (apoptotic) phase at 30 uM after 48 hrs using propidium iodide staining by FACS; assay type: functional; method in brief: as §2

Structure (SMILES): CC1(C)OC(=O)C2(C(=O)O1)[C@@H](c1ccc(-c3ccc(CO)cc3)cc1)CC(=O)C[C@H]2c1ccccc1
- pIC50 (K562 [1]): 4.42
- pIC50 (HL-60 [2]): 4.70

Structure (SMILES): O=C1C[C@H](c2cnc[nH]2)C2(C(=O)c3ccccc3C2=O)[C@H](c2ccc(O)cc2)C1
- pIC50 (K562 [1]): 4.02
- pIC50 (HL-60 [2]): 4.07

Structure (SMILES): CC1(C)OC(=O)C2(C(=O)O1)[C@@H](c1ccc(O)cc1)CC(=O)C[C@H]2c1ccc(O)cc1
- pIC50 (K562 [1]): < 4.00
- pIC50 (HL-60 [2]): 4.06

Structure (SMILES): O=C1C[C@H](c2ccc(O)cc2)C2(C(=O)c3ccccc3C2=O)[C@H](c2ccc(O)cc2)C1
- pIC50 (K562 [1]): 4.14
- pIC50 (HL-60 [2]): 4.55

Structure (SMILES): CC1(C)OC(=O)C2(C(=O)O1)[C@@H](c1ccc(-c3ccc(O)cc3)cc1)CC(=O)C[C@H]2c1ccccc1
- Activity (K562 [3]): 31.2%
- Activity (K562 [4]): 46%
- Activity (K562 [5]): 37%
- Activity (K562 [6]): 7%
- Activity (K562 [7]): 54%
- Activity (K562 [8]): 9%
- pIC50 [9]: 3.76
- Activity (K562 [10]): 52%
- Activity (K562 [11]): 43%
- Activity (K562 [12]): 9%
- Activity (K562 [13]): 47%
- Activity (K562 [14]): 11%
- AC50 (K562 [15]): 33 µM
- pIC50 (K562 [1]): 5.05
- Activity (K562 [16]): 39%
- AC50 (HL-60 [17]): 16 µM
- Activity (K562 [18]): 46%
- pIC50 (HL-60 [2]): 5.10

Structure (SMILES): Oc1ccc(-c2ccc(-c3cc(O)cc(O)c3)cc2)cc1
- AC50 (K562 [15]): 75 µM
- pIC50 (K562 [1]): 4.70

Structure (SMILES): O=C1C[C@H](c2ccc(-c3ccc(O)cc3)cc2)C2(C(=O)c3ccccc3C2=O)[C@H](c2ccccc2)C1
- Activity (K562 [3]): 32.8%
- Activity (K562 [4]): 44%
- Activity (K562 [5]): 34%
- Activity (K562 [6]): 4%
- Activity (K562 [7]): 61%
- Activity (K562 [8]): 4%
- pIC50 ([9]; read-out: IC50): 3.67
- Activity (K562 [10]): 61%
- Activity (K562 [11]): 39%
- Activity (K562 [12]): 2%
- Activity (K562 [13]): 55%
- Activity (K562 [14]): 17%
- AC50 (K562 [15]; read-out: AC50): 25 µM
- pIC50 (K562 [1]): 5.10
- Activity (K562 [16]): 35%
- AC50 (HL-60 [17]; read-out: AC50): 11 µM
- Activity (K562 [18]): 53%
- pIC50 (HL-60 [2]): 5.22

Structure (SMILES): O=C1C[C@H](c2ncc[nH]2)C2(C(=O)c3ccccc3C2=O)[C@H](c2ncc[nH]2)C1
- pIC50 (K562 [1]): < 4.00
- pIC50 (HL-60 [2]): < 4.00
